Data from ChEMBL document CHEMBL4145448, “Broad activity of diphenyleneiodonium analogues against Mycobacterium tuberculosis, malaria parasites and bacterial pathogens” (Eur J Med Chem, 2018).

Experiments:
[1] = Selectivity index, ratio of CC50 for human HepG2 cells in presence of 1% FBS to MIC for vancomycin-resistant Staphylococcus aureus ATCC 700699; type: toxicity; settings: read-out: Selectivity Index
Method in brief: (§1)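 Selectivity index is CC50 (1% FBS) divided by MIC. […] They then got compound at 300 to 0.14 µM (3-fold steps) for 24 h at 37 °C, 5% CO2. Resazurin (10 µM, 2 h) was read at ex/em 560/590 in duplicate wells. For MIC, CLSI broth microdilution was run in CaMHB with ~10^6 cfu/mL inoculum and 0–128 µM compound.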

[2] = Selectivity index, ratio of CC50 for human HepG2 cells in presence of 1% FBS to MIC for Pseudomonas aeruginosa QLD PSA 1; type: toxicity; settings: read-out: Selectivity Index; method in brief: as §1
[3] = Selectivity index, ratio of CC50 for human HepG2 cells in presence of 1% FBS to MIC for Acinetobacter baumannii ATCC 19606; type: toxicity; settings: read-out: Selectivity Index
Staphylococcus aureus = test: Antibacterial activity against methicillin-resistant Staphylococcus aureus ATCC 43300 after 18 hrs by broth microdilution method; type: functional; settings: ATCC 43300, 18 h
Method in brief: (§2)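 Broth microdilution per CLSI in cation-adjusted Mueller-Hinton broth. 100 µL inoculum (~10^6 cfu/mL in CaMHB) mixed with 100 µL CaMHB containing compound, 0 to 128 µM. Incubated 18 h at 37 °C. MIC taken as the lowest concentration with no visible growth. Polymyxin B served as positive control. Isolates were stored at -80 °C in tryptone soy broth with 20% glycerol.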

Escherichia coli = test: Antibacterial activity against Escherichia coli N4149 after 18 hrs by broth microdilution method; type: functional; settings: N4149, 18 h; method in brief: as §2
Acinetobacter baumannii [4] = test: Antibacterial activity against Acinetobacter baumannii ATCC 17978 after 18 hrs by broth microdilution method; type: functional; settings: ATCC 17978, 18 h; method in brief: as §2
[5] = Selectivity index, ratio of CC50 for human HepG2 cells in presence of 1% FBS to MIC for Escherichia coli N2381; type: toxicity; settings: read-out: Selectivity Index
[6] = Selectivity index, ratio of CC50 for human HepG2 cells in presence of 1% FBS to MIC for Pseudomonas aeruginosa isolate 19147nm; type: toxicity; settings: read-out: Selectivity Index; method in brief: as §1
[7] = Selectivity index, ratio of CC50 for human HepG2 cells in presence of 1% FBS to MIC for Mycobacterium tuberculosis H37Rv ATCC 25618; type: toxicity; settings: read-out: Selectivity Index
Pseudomonas aeruginosa [8] = test: Antibacterial activity against Pseudomonas aeruginosa isolate 18878B klon 1 after 18 hrs by broth microdilution method; type: functional; settings: isolate 18878B klon 1, 18 h; method in brief: as §2
[9] = Selectivity index, ratio of CC50 for human HepG2 cells in presence of 1% FBS to MIC for Klebsiella pneumoniae isolate 224-11-C; type: toxicity; settings: read-out: Selectivity Index
Klebsiella pneumoniae [10] = test: Antibacterial activity against Klebsiella pneumoniae isolate 1 after 18 hrs by broth microdilution method; type: functional; settings: isolate 1, 18 h; method in brief: as §2
[11] = Selectivity index, ratio of CC50 for human HepG2 cells in presence of 1% FBS to MIC for Acinetobacter baumannii ATCC 17978 col10; type: toxicity; settings: read-out: Selectivity Index
Klebsiella pneumoniae [12] = test: Antibacterial activity against Klebsiella pneumoniae isolate 248-33-D after 18 hrs by broth microdilution method; type: functional; method in brief: as §2
Acinetobacter baumannii [13] = test: Antibacterial activity against Acinetobacter baumannii isolate 07AC-336 after 18 hrs by broth microdilution method; type: functional; settings: isolate 07AC-336, 18 h; method in brief: as §2
[14] = Selectivity index, ratio of CC50 for human HepG2 cells in presence of 1% FBS to MIC for Acinetobacter baumannii isolate 07AC-336; type: toxicity; settings: read-out: Selectivity Index
Pseudomonas aeruginosa [15] = test: Antibacterial activity against Pseudomonas aeruginosa QLD PSA 1 after 18 hrs by broth microdilution method; type: functional; settings: QLD PSA 1, 18 h; method in brief: as §2
Acinetobacter baumannii [16] = test: Antibacterial activity against Acinetobacter baumannii ATCC 17978 col10 after 18 hrs by broth microdilution method; type: functional; settings: ATCC 17978 col10, 18 h; method in brief: as §2
[17] = Selectivity index, ratio of CC50 for human HepG2 cells in presence of 1% FBS to MIC for Klebsiella pneumoniae ATCC 13883; type: toxicity; settings: read-out: Selectivity Index
[18] = test system: Mycobacterium tuberculosis; test: Antimycobacterial activity against Mycobacterium tuberculosis H37Rv ATCC 25618 after 7 days by resazurin dye based assay; type: functional; settings: H37Rv ATCC 25618, 168 h
Method in brief: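 H37Rv grown at 37 °C in 7H9 with 10% ADC, 0.5% glycerol and 0.02% tyloxapol. Compounds serially diluted in water, 0 to 10 µM, in triplicate. Culture adjusted to OD600 0.001 and incubated 7 days at 37 °C. Resazurin (0.05% w/v) added for 4-24 h and fluorescence read at 590 nm. MIC is the lowest concentration giving complete growth inhibition versus untreated. Rifampicin served as control.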

[19] = Selectivity index, ratio of CC50 for human HepG2 cells in presence of 1% FBS to IC50 for Plasmodium knowlesi YH1; type: toxicity; settings: read-out: Ratio IC50
Plasmodium knowlesi = test: Growth inhibition of Plasmodium knowlesi YH1 after 50 hrs by ethidium bromide staining based flow cytometry; type: functional, organism-based; settings: YH1, 50 h
Method in brief: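 P. knowlesi YH1 cultured in human O+ erythrocytes in RPMI-HEPES with 0.5% Albumax II under 1% O2/4% CO2. Ring-synchronised parasites set up at 1% parasitaemia and 1% haematocrit with compound. Cultured 50 h to late trophozoites of the next cycle. Stained 1 h with 10 µg/mL ethidium bromide and parasitaemia counted by flow cytometry.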

Plasmodium falciparum = test: Growth inhibition of […] GFP-fused Plasmodium falciparum D10 after 90 hrs by ethidium bromide staining based flow cytometry; type: functional, organism-based; settings: D10, 90 h
Method in brief: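 Parasites cultured in human O+ erythrocytes in RPMI-HEPES pH 7.4 with hypoxanthine, NaHCO3, gentamicin and 0.5% Albumax II under 1% O2/4% CO2 at 37 °C. Synchronised to rings with heparin plus sorbitol. Set up at 1% parasitaemia and 1% haematocrit with 10x compound added. Cultured 90 h to next-cycle trophozoites. Stained with 10 µg/mL ethidium bromide for 1 h, washed, parasitaemia counted by flow cytometry with GFP gating.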

[20] = Selectivity index, ratio of CC50 for human HepG2 cells in presence of 1% FBS to IC50 for drug-resistant GFP-fused Plasmodium falciparum D10; type: toxicity; settings: read-out: Ratio IC50
[21] = Stability in cation-adjusted Mueller-Hinton broth at 37 degC after 1 day by LC-MS analysis; type: physicochemical; settings: 24 h
Method in brief: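 Compound was incubated under bacterial assay conditions: CaMHB, 37 °C, polypropylene microtitre wells. The species present were analysed by LCMS the next day.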

Row | Compound | selectivity ratio [1] | selectivity ratio [2] | selectivity ratio [3] | MIC (Staphylococcus aureus) [µM] | MIC (Escherichia coli) [µM] | MIC (Acinetobacter baumannii [4]) [µM] | selectivity ratio [5] | selectivity ratio [6] | selectivity ratio [7] | MIC (Pseudomonas aeruginosa [8]) [µM] | selectivity ratio [9] | MIC (Klebsiella pneumoniae [10]) [µM] | selectivity ratio [11] | MIC (Klebsiella pneumoniae [12]) [µM] | MIC (Acinetobacter baumannii [13]) [µM] | selectivity ratio [14] | MIC (Pseudomonas aeruginosa [15]) [µM] | MIC (Acinetobacter baumannii [16]) [µM] | selectivity ratio [17] | MIC [18] [µM] | also measured
1 | COc1ccc2c(c1)[I+]c1ccccc1-2 | 0.78 | 0.11 | 0.39 | 4.4 | > 70 | 18 | 0.21 | 0.81 | 24 | 18 | > 0.11 | > 70 | 3.1 | > 70 | > 70 | > 0.11 | 70 | 2.2 | > 0.11 | 0.28 | 
2 | c1ccc2c(c1)[I+]c1c-2ccc2ccccc12 | 0.17 | 0.17 | 0.17 | 2.1 | 34 | 1.1 | 0.09 | 0.34 | 2.4 | 2.1 | 0.02 | 34 | 1.4 | 34 | 8.4 | 0.09 | 4.2 | 0.52 | 0.09 | 0.52 | 
3 | N#Cc1ccc2c(c1)-c1ccccc1[I+]2 | 2.5 | 0.13 | 0.13 | 1.1 | > 71 | 4.4 | 0.32 | 5.1 | 78 | 8.8 | > 0.32 | > 71 | 10 | 71 | 71 | 0.32 | 18 | 2.2 | 0.63 | 0.29 | selectivity ratio [19]: 232; IC50 (Plasmodium knowlesi): 110 nM; IC50 (Plasmodium falciparum): 90 nM; selectivity ratio [20]: 256
4 | Clc1cccc2c1-c1ccccc1[I+]2 | 0.61 | 1.2 | < 2.4 | 1.1 | 0.54 | < 0.27 | 1.2 | < 2.4 | 2.4 | < 0.27 | 0.08 | 8.6 | < 2.4 | 8.6 | < 0.27 | < 2.4 | 0.54 | < 0.27 | 0.15 | 0.28 | selectivity ratio [19]: 8.5; IC50 (Plasmodium knowlesi): 80 nM; IC50 (Plasmodium falciparum): 70 nM; selectivity ratio [20]: 8.9
5 | Cc1ccc2c(c1)[I+]c1ccccc1-2.O=S(=O)([O-])C(F)(F)F | 0.398 | > 0.05 | 0.41 | 4.5 | 72 | 4.5 | 0.05 | 0.81 | 6.4 | 4.5 | 0.05 | 72 | 3.2 | 72 | 18 | 0.21 | > 72 | 1.1 | 0.05 | 0.57 | Stability [21]: Stable
6 | Fc1cccc2c1-c1ccccc1[I+]2 | 2.1 | 1 | 8.2 | 2.2 | 1.1 | 0.56 | 4.2 | < 16 | 16 | < 0.28 | 0.51 | 9 | < 16 | 9 | 1.1 | 4.1 | 4.5 | < 0.28 | 1 | 0.29 | selectivity ratio [19]: 59; IC50 (Plasmodium knowlesi): 80 nM; IC50 (Plasmodium falciparum): 80 nM; selectivity ratio [20]: 61
